In PMC3508427 (The British journal of nutrition, 2009):

Key:
[1] = Plasma pharmacokinetics of total flavanones; assay type: in vivo, human; settings: fruit or juice
In short: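 Randomised cross-over in twenty volunteers on a flavonoid-avoidance diet, given single orange juice (300 g) or fruit portions. Drinking withheld 1·5 h and eating 4 h. Heparinised blood taken at 15, 30, 45 min and 1–48 h, centrifuged, and ascorbate added (final 1 mM). Plasma (pH 5·0) hydrolysed with β-glucuronidase and sulfatase for 2 h at 37°C. Total naringenin and hesperetin measured by C18 SPE and reversed-phase HPLC.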

[2] = assay type: in vivo, human; settings: orange juice, n 129, linear model
In short: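 Extended cohort of 129 subjects given a single 300 g orange juice dose. Urine collected as 24 h fractions: the day before, then for 48 h after, into bottles holding 1 g ascorbic acid. Volumes recorded. Urine (pH 5·0) hydrolysed with β-glucuronidase (10 000 units) and sulfatase (1000 units) for 2 h at 37°C, with galangin as internal standard. Measured by C18 SPE and HPLC, expressed as % of flavanone dose.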

[3] = cited from earlier work
[4] = cited from earlier work; remark: listed apart in the source

Structure (SMILES) | time of major peak in plasma profile [1] | decrease in urinary excretion between the ages of 20 and 80 years [2] [%] | mean urinary yield [3] [%] | time to peak plasma concentration [4]
COc1ccc([C@@H]2CC(=O)c3c(O)cc(O)cc3O2)cc1O [hesperetin] | about 6 h | 4 |  | 
COc1ccc([C@@H]2CC(=O)c3c(O)cc(O[C@@H]4O[C@H](CO[C@@H]5O[C@@H](C)[C@H](O)[C@@H](O)[C@H]5O)[C@@H](O)[C@H](O)[C@H]4O)cc3O2)cc1O [hesperidin, 7-O-rutinoside of hesperetin] |  |  | > 8 | about 6 h
O=C1C[C@@H](c2ccc(O)cc2)Oc2cc(O)cc(O)c21 [naringenin] | about 6 h |  |  | 
C[C@@H]1O[C@@H](O[C@H]2[C@H](Oc3cc(O)c4c(c3)O[C@H](c3ccc(O)cc3)CC4=O)O[C@H](CO)[C@@H](O)[C@@H]2O)[C@H](O)[C@H](O)[C@H]1O [naringin] |  |  | > 8 | about 6 h
OC[C@H]1O[C@@H](Oc2cc3c(O)cc(O)cc3[o+]c2-c2ccc(O)cc2)[C@H](O)[C@@H](O)[C@@H]1O [pelargondin-3-glucoside] |  |  |  | about 1 h
C[C@@H]1O[C@@H](OC[C@H]2O[C@@H](Oc3c(-c4ccc(O)c(O)c4)oc4cc(O)cc(O)c4c3=O)[C@H](O)[C@@H](O)[C@@H]2O)[C@H](O)[C@H](O)[C@H]1O [rutin, quercetin rutinoside] |  |  |  | about 6 h
